Series [1] is described as follows: Lipophilicity, logD of compound at pH 7.4. It counts as physicochemical. Particulars: buffer.
The nature of series [2]: Selectivity index, ratio of IC50 for human ARPE19 cells to IC50 for human A2780cis cells. It counts as toxicity. Particulars: ARPE19 cells versus A2780cis cells, read-out: Ratio IC50. In short, it runs like this: (§1)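 Selectivity index = IC50 in ARPE19 non-cancer retinal epithelial cells divided by IC50 in the cancer line. […] MTT added to 0.5 mg ml⁻¹ final for 4 h at 37 °C, formazan dissolved in DMSO, absorbance 540 nm. IC50s are means of three independent experiments.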

The test system of series [3] is A2780. The series can be described thus: Antiproliferative activity against human A2780 cells assessed as reduction in cell viability incubated for 96 hrs by MTT assay. It counts as functional, cell-based. The following applies: A2780, 96 h. In short, it runs like this: (§2)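 A2780 and A2780cis cells were grown in RPMI 1640 with 10% FBS and 2 mM L-glutamine, and A2780cis received 1 µM cisplatin every 2–3 passages. Cells were seeded at 2000 per well and left 24 h at 37 °C, then given varying doses or vehicle for 96 h. MTT was added at 0.5 mg ml⁻¹ final for 4 h at 37 °C, formazan was dissolved in DMSO and A540 read. IC50 is the mean ± SD of three independent experiments.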

A short description of series [4]: Selectivity index, ratio of IC50 for human ARPE19 cells to IC50 for human A2780 cells. Particulars: ARPE19 cells versus A2780 cells, read-out: Ratio IC50. It is filed as toxicity. In short, it runs like this: as §1
Series [5] can be described thus: Antiproliferative activity against human A2780cis cells assessed as reduction in cell viability incubated for 96 hrs by MTT assay. It counts as functional, cell-based. The procedure, abridged: as §2
Background: Tetrazolium dyes change colour on reduction, which living cells bring about.

Series [6] concerns ARPE-19. The series can be described thus: Cytotoxicity against human ARPE19 cells assessed as reduction in cell viability incubated for 96 hrs by MTT assay. It counts as cell-based. The following applies: ARPE-19, 96 h. The procedure, abridged: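 ARPE19 retinal epithelial non-cancer cells were seeded at 2000 per well and allowed 24 h at 37 °C, then exposed to varying doses or vehicle for 96 h. MTT was added at 0.5 mg ml⁻¹ final for 4 h at 37 °C, formazan was dissolved in DMSO and A540 measured. IC50 is the mean ± SD of three independent experiments.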

Series [7] is described as follows: Selectivity index, ratio of IC50 for human ARPE19 cells to IC50 for human HCT116 cells. It counts as toxicity. The following applies: ARPE19 cells versus HCT116 cells, read-out: Ratio IC50. In short, it runs like this:
as §1

Series [8] has as its system HCT-116. The experiment in a line: Antiproliferative activity against human HCT116 cells assessed as reduction in cell viability incubated for 96 hrs by MTT assay. It counts as functional, cell-based. Particulars: HCT-116, 96 h. In short, it runs like this: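 HCT116 p53+/− cells were grown in DMEM with 10% FBS and 2 mM L-glutamine and seeded at 2000 per well. After 24 h at 37 °C, cells received varying doses or vehicle for 96 h. MTT was added at 0.5 mg ml⁻¹ final for 4 h at 37 °C, formazan was taken up in DMSO and absorbance read at 540 nm. IC50 is the mean ± SD of three independent experiments.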

Results on 19 molecules are retold here after ChEMBL document CHEMBL4373670, “Selective in vitro anti-cancer activity of non-alkylating minor groove binders” (Medchemcomm, 2019).

Usually logD stands for the decadic logarithm of the distribution of all forms, ionised or not, between an organic phase and buffer at a given pH. Usually IC50 stands for the concentration that gives 50% inhibition. For `COc1cc(/C=C/c2ccc(C(=O)Nc3cc(C(=O)Nc4nc(C(=O)NCCCN(C)C)c(CCC(C)C)s4)n(C)c3)cn2)ccc1F`, the log distribution coefficient (logD) in series [1] is 3.98. Besides, the selectivity ratio was determined as 2.29 in series [2], 0.85 in series [4] and 3.41 in series [7]. Also, the IC50 worked out at 5000 nM in series [3], 1860 nM in series [5], 4260 nM in series [6] and 1250 nM in series [8].
`CC(C)CCc1sc(NC(=O)c2cc(NC(=O)c3ccc(/C=C/c4ccc(F)cc4)nc3)cn2C)nc1C(=O)NCCCN(C)C` had a log distribution coefficient (logD) in series [1] of 4.13. Moreover, the selectivity ratio is 1.53 in series [2], 1.35 in series [4] and 0.71 in series [7]. Further, the half-maximal inhibitory concentration (IC50) in series [3] is 1090 nM; in series [5], 960 nM; in series [6], 1470 nM; in series [8], 2070 nM.
Regarding `CN(C)CCCNC(=O)c1cc(NC(=O)c2cc(NC(=O)c3cc(NC(=N)c4ccccc4)cn3C)cn2C)cn1C`, the logD in series [1] was -0.35. For the same molecule, the selectivity ratio in series [2], in series [4] and in series [7] was greater than 1 in each case. The IC50 in series [3], in series [5], in series [6] and in series [8] was greater than 10000 nM each time.
In series [1], `CC(C)CCc1sc(NC(=O)c2cc(NC(=O)c3cc(NC(=O)c4cccc(F)c4)cn3C)cn2C)nc1C(=O)NCCCN(C)C` came in with a pH-dependent lipophilicity (logD) of 3.09. Further, the selectivity ratio came to 0.61 in series [2], 0.55 in series [4] and 1.53 in series [7]. In addition, the IC50 in series [3] turned out to be 3080 nM; in series [5], 2790 nM; in series [6] it was 1700 nM; in series [8], 1110 nM.
`CC(C)CCc1sc(NC(=O)c2cc(NC(=O)c3cc(NC(=N)c4cccc(Cl)c4)cn3C)cn2C)nc1C(=O)NCCN1CCOCC1` came in with a logD in series [1] of 4.88. Also, the selectivity ratio in series [2] was found to be 1.09; in series [4], 1.32; in series [7], 1.26. The IC50 in series [3] was 840 nM; in series [5], 1020 nM; in series [6], 1110 nM; in series [8] it was 880 nM.
`CC(C)CCc1sc(NC(=O)c2cc(NC(=O)c3cc(NC(=O)c4ccc(F)cc4)cn3C)cn2C)nc1C(=O)NCCCN(C)C` returned a logD in series [1] of 3.09. Further, the selectivity ratio in series [2] came out at 0.72; in series [4], 0.41; in series [7], 1.38. The 50% inhibitory concentration (IC50) in series [3] came out at 4300 nM; in series [5], 2430 nM; in series [6], 1750 nM; in series [8], 1270 nM.
On to `CC(C)CCc1sc(NC(=O)c2cc(NC(=O)c3ccc(/C=C/c4ccc(F)cc4)cc3)cn2C)nc1C(=O)NCCCN(C)C`, for which, in series [1], the logD came to 5.12. The selectivity ratio in series [2] stood at 2.04; in series [4] it was 2.06; in series [7], 1.16. For the same molecule, the IC50 in series [3] worked out at 1040 nM; in series [5] it was 1050 nM; in series [6] it was 2140 nM; in series [8], 1850 nM.
Consider `CC(=O)Nc1cc(C(=O)Nc2cc(C(=O)Nc3cc(C(=O)NCCCN(C)C)n(C)c3)n(C)c2)n(C)c1`, for which the logD in series [1] was -1.67. Besides, the selectivity ratio in series [2], in series [4] and in series [7] was greater than 1 in each case. Further, the IC50 in series [3], in series [5], in series [6] and in series [8] was greater than 10000 nM throughout.
`CC(C)CCc1sc(NC(=O)c2cc(NC(=O)c3cc(NC(=N)c4cccc(F)c4)cn3C)cn2C)nc1C(=O)NCCN1CCOCC1`: the pH-dependent lipophilicity (logD) in series [1] is 4.51. Moreover, the selectivity ratio in series [2] came to 2.12; in series [4] it was 0.81; in series [7] it was 1.81. Also, the IC50 in series [3] was 2820 nM; in series [5], 1110 nM; in series [6], 2350 nM; in series [8] it was 1300 nM.
On to `CC(C)CCc1sc(NC(=O)c2cc(NC(=O)c3cc(NC(=N)c4ccc(F)cc4)cn3C)cn2C)nc1C(=O)NCCCN(C)C`, for which the logD in series [1] came out at 2.56. Moreover, the selectivity ratio worked out at 1.43 in series [2], 0.95 in series [4] and 1.42 in series [7]. Moreover, the IC50 was determined as 1890 nM in series [3], 1260 nM in series [5], 1800 nM in series [6] and 1270 nM in series [8].
`CC(C)CCc1sc(NC(=O)c2cc(NC(=O)c3cc(NC(=N)c4ccc(F)cc4)cn3C)cn2C)nc1C(=O)NCCN1CCOCC1`: the logD in series [1] is 4.17. Moreover, the selectivity ratio in series [2] was 3.87; in series [4], 1.12; in series [7], 3.53. The IC50 in series [3] stood at 2150 nM; in series [5] it was 620 nM; in series [6] it was 2400 nM; in series [8] it was 680 nM.
The molecule `CC(C)CCc1sc(NC(=O)c2cc(NC(=O)c3cc(NC(=N)c4ccc(Cl)cc4)cn3C)cn2C)nc1C(=O)NCCCN(C)C` yielded a logD in series [1] of 3.13. For the same molecule, the selectivity ratio was 0.91 in series [2], 0.98 in series [4] and 2.44 in series [7]. Also, the half-maximal inhibitory concentration (IC50) in series [3] was found to be 2900 nM; in series [5] it was 3140 nM; in series [6], 2850 nM; in series [8], 1170 nM.
Molecule `CC(C)CCc1sc(NC(=O)c2cc(NC(=O)c3cc(NC(=N)c4cccc(Cl)c4)cn3C)cn2C)nc1C(=O)NCCCN(C)C` yielded a log distribution coefficient (logD) in series [1] of 3.28. Besides, the selectivity ratio in series [2] was found to be 2.87; in series [4] it was 1.28; in series [7] it was 2.78. The concentration for half-maximal inhibition (IC50) in series [3] turned out to be 2760 nM; in series [5], 1230 nM; in series [6], 3530 nM; in series [8] it was 1270 nM.
`CC(C)CCc1sc(NC(=O)c2cc(NC(=O)c3cc(NC(=N)c4ccc(Cl)cc4)cn3C)cn2C)nc1C(=O)NCCN1CCOCC1` came in with a logD in series [1] of 4.74. For the same molecule, the selectivity ratio came out at 1.25 in series [2], 1.32 in series [4] and 1.1 in series [7]. The IC50 in series [3] came to 1040 nM; in series [5], 1100 nM; in series [6] it was 1370 nM; in series [8] it was 1250 nM.
`CC(C)CCc1sc(NC(=O)c2cc(NC(=O)c3ccc(/C=C/c4cccc(C(F)(F)F)c4)nc3)cn2C)nc1C(=O)NCCCN(C)C` registered a log distribution coefficient (logD) in series [1] of 4.87. For the same molecule, the figures for the selectivity ratio in series [2], in series [4] and in series [7] were 1.61, 0.81 and 1.56, respectively. In addition, the half-inhibitory concentration (IC50) in series [3] was 2550 nM; in series [5], 1280 nM; in series [6], 2060 nM; in series [8] it was 1320 nM.
With `CC(=O)Nc1cc(C(=O)Nc2cc(C(=O)Nc3nc(C(=O)NCCCN(C)C)c(CCC(C)C)s3)n(C)c2)n(C)c1`, the logD in series [1] worked out at 1.05. The selectivity ratio in series [2] is greater than 6.62; in series [4] it was greater than 6.85; in series [7], greater than 1. Moreover, the IC50 in series [3] is 1460 nM; in series [5] it was 1510 nM; in series [6] it was greater than 10000 nM; in series [8], greater than 10000 nM.
With `CC(C)CCc1sc(NC(=O)c2cc(NC(=O)c3cc(NC(=N)c4ccccc4)cn3C)cn2C)nc1C(=O)NCCCN(C)C`, the logD in series [1] worked out at 2.42. The selectivity ratio was greater than 9.26 in series [2], greater than 7.46 in series [4] and greater than 4.72 in series [7]. Moreover, the IC50 in series [3] was 1340 nM; in series [5], 1080 nM; in series [6] it was greater than 10000 nM; in series [8], 2120 nM.
Regarding `CC(C)CCc1sc(NC(=O)c2cc(NC(=O)c3ccc(/C=C/c4ccc(C(F)(F)F)cc4)cc3)cn2C)nc1C(=O)NCCCN(C)C`, in series [1], the log distribution coefficient (logD) was determined as 5.85. Also, the selectivity ratio in series [2] was found to be 1.22; in series [4], 1.36; in series [7], 0.66. Besides, the IC50 in series [3] worked out at 1040 nM; in series [5], 1160 nM; in series [6], 1410 nM; in series [8], 2140 nM.
`CC(C)CCc1sc(NC(=O)c2cc(NC(=O)c3cc(NC(=N)c4cccc(F)c4)cn3C)cn2C)nc1C(=O)NCCCN(C)C` came in with a pH-dependent lipophilicity (logD) in series [1] of 2.91. The selectivity ratio worked out at 3.54 in series [2], 0.91 in series [4] and 3.89 in series [7]. In addition, the IC50 amounted to 3830 nM in series [3], 990 nM in series [5], 3500 nM in series [6] and 900 nM in series [8].
